Measurements reported in ChEMBL document CHEMBL1833819, “Dihydroquinazolines as a novel class of Trypanosoma brucei trypanothione reductase inhibitors: discovery, synthesis, and characterization of their binding mode by protein crystallography” (J Med Chem, 2011).

How the values were obtained:
[1] = molecular target: T1, Trypanothione reductase (Trypanosoma brucei brucei, UniProt P39051); experiment: Inhibition of recombinant trypanothione reductase from Trypanosoma brucei brucei S427 by DTNB-coupled spectrophotometric assay
Procedure, shortened: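 Recombinant T. brucei brucei S427 TryR tested in a nonenzymatically coupled spectrophotometric assay, where DTNB reduction to TNB is followed as A412 increase. IC50 is the mean of independent duplicates (at least two replicates).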

[2] = test system: MRC5; experiment: Cytotoxicity against human MRC5 cells by resazurin fluorescence-based viability assay; format: cell-based
Procedure, shortened: (§1)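 Bloodstream-form T. b. brucei parasites and MRC5 cells were assayed in resazurin fluorescence-based viability tests. […] Pentamidine served as the positive control in all T. brucei plates.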

[3] = molecular target: T1, Trypanothione reductase; experiment: Mixed type inhibition of recombinant trypanothione reductase from Trypanosoma brucei brucei S427 by Lineweaver burk method
[4] = molecular target: T1, Trypanothione reductase; experiment: Competitive inhibition of recombinant trypanothione reductase from Trypanosoma brucei brucei S427 by Lineweaver burk method
[5] = test system: Trypanosoma brucei brucei; experiment: Antitrypanosomal activity against blood stream form Trypanosoma brucei brucei by resazurin fluorescence-based viability assay; format: functional, organism-based; procedure, shortened: as §1

T1 sequence (P39051 whole entry): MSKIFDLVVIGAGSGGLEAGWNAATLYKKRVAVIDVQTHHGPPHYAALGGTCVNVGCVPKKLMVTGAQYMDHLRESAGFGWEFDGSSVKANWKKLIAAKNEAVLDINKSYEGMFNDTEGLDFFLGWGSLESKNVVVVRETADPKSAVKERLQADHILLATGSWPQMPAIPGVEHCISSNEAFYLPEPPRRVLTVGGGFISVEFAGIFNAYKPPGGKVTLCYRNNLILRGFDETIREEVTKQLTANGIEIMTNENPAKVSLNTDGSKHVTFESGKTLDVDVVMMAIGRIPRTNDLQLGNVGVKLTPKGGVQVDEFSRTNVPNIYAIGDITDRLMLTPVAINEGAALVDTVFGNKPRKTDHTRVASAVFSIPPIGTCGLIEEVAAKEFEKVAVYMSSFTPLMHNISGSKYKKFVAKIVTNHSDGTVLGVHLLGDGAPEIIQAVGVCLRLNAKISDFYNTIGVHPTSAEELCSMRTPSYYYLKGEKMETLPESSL

| Compound | IC50 [1] [nM] | also measured |
| --- | --- | --- |
| CCOC(=O)CN1C(C)=Nc2ccc(Br)cc2C1c1ccccc1 (racemic) | 12000 | – |
| CC1=Nc2ccc(Cl)cc2C(c2ccccc2)N1CCNC(=O)c1ccccc1 (racemic) | 1700 | – |
| CC1=Nc2ccc(Cl)cc2C(c2ccccc2)N1CCNC(=O)c1ccco1 (racemic) | 860 | EC50 [2]: 22000 nM; Ki [3]: 2270 nM; Ki [4]: 440 nM; EC50 [5]: 19000 nM |
| CC1=Nc2ccc(Cl)cc2C(c2ccccc2)N1CCNC(=O)Cc1ccccc1 (racemic) | 1800 | – |
| COCC(=O)NCCN1C(C)=Nc2ccc(Cl)cc2C1c1ccccc1 (racemic) | 1300 | – |
| CC1=Nc2ccc(Cl)cc2C(c2ccccc2)N1CCNC(=O)CN(C)C (racemic) | 810 | EC50 [2]: 12000 nM; EC50 [5]: 13000 nM |
| CC1=Nc2ccc(Cl)cc2C(c2ccccc2)N1CCN1CCN(C(=O)OC(C)(C)C)CC1 (racemic) | 1500 | – |
| CC(=O)N1CCN(CCN2C(C)=Nc3ccc(Cl)cc3C2c2ccccc2)CC1 (racemic) | 1700 | – |
| CC1=Nc2ccc(Cl)cc2C(c2ccccc2)N1CCN1CCN(C(=O)C2CC2)CC1 (racemic) | 1500 | – |
| CC1=Nc2ccc(Cl)cc2C(c2ccccc2)N1CCN1CCN(C(=O)c2ccccc2)CC1 (racemic) | 1600 | – |
| CC1=Nc2ccc(Cl)cc2C(c2ccccc2)N1CCN1CCN(C(=O)c2ccco2)CC1 (racemic) | 420 | EC50 [2]: 23000 nM; EC50 [5]: 10000 nM |
| CC1=Nc2ccc(Cl)cc2C(c2ccccc2)N1CCN1CCN(C(=O)Cc2ccccc2)CC1 (racemic) | 2000 | – |
| COCC(=O)N1CCN(CCN2C(C)=Nc3ccc(Cl)cc3C2c2ccccc2)CC1 (racemic) | 1600 | – |
| CC1=Nc2ccc(Cl)cc2C(c2ccccc2)N1CCN1CCN(C(=O)CN(C)C)CC1 (racemic) | 370 | EC50 [2]: 6000 nM; Ki [3]: 1780 nM; Ki [4]: 270 nM; EC50 [5]: 5600 nM |
| CC1=Nc2ccccc2C(c2ccccc2)N1CCN1CCCCC1 (racemic) | 780 | EC50 [2]: 23000 nM; EC50 [5]: 12000 nM |
| CC1=Nc2ccc(Br)cc2C(c2ccccc2)N1CCN1CCCCC1 (racemic) | 790 | EC50 [2]: 8400 nM; EC50 [5]: 440 nM |
| CC1=Nc2ccc(-c3ccco3)cc2C(c2ccccc2)N1CCN1CCCCC1 (racemic) | 1300 | – |
| CC1=Nc2ccc(I)cc2C(c2ccccc2)N1CCN1CCCCC1 (racemic) | 350 | EC50 [2]: 6800 nM; EC50 [5]: 550 nM |
| CC1=Nc2ccc(-c3ccccc3)cc2C(c2ccccc2)N1CCN1CCCCC1 (racemic) | 7300 | EC50 [2]: 3400 nM; EC50 [5]: 750 nM |

| Compound | IC50 [1] [nM] | also measured |
| --- | --- | --- |
| CC1=Nc2ccc(-c3cccc4ccccc34)cc2C(c2ccccc2)N1CCN1CCCCC1 (racemic) | 8000 | – |
| CC1=Nc2ccc(-c3cc4ccccc4o3)cc2C(c2ccccc2)N1CCN1CCCCC1 (racemic) | 8500 | – |
| CC1=Nc2c(-c3ccccc3)cc(Cl)cc2C(c2ccccc2)N1CCCN(C)C (racemic) | 24000 | – |
| CC1=Nc2ccc(Cl)cc2C(c2ccc(C)cc2)N1CCCN(C)C (racemic) | 230 | EC50 [2]: 1900 nM; Ki [3]: 1460 nM; Ki [4]: 190 nM; EC50 [5]: 730 nM |
| CC1=Nc2ccc(Cl)cc2C(c2ccc(Cl)c(Cl)c2)N1CCN1CCCCC1 (racemic) | 1300 | – |
| CC1=Nc2ccc(Cl)cc2C(c2ccc(C(C)(C)C)cc2)N1CCN1CCCCC1 (racemic) | 7900 | – |
| CC1=Nc2ccc(Cl)cc2C(C2CCCCC2)N1CCN1CCCCC1 (racemic) | 27000 | – |
| CC1=Nc2ccc(Cl)cc2C(O)(c2ccc(F)cc2)N1CCN1CCCCC1 (racemic) | 8300 | – |
| COc1ccc(C2(O)c3cc(Cl)ccc3N=C(C)N2CCN2CCCCC2)cc1 (racemic) | 4900 | – |
| CC1=Nc2ccc(Cl)cc2C(O)(c2ccc(C)cc2)N1CCN1CCCCC1 (racemic) | 710 | EC50 [2]: 5700 nM; EC50 [5]: 1500 nM |
| CC1=Nc2ccc(Cl)cc2C(c2ccc(Cl)cc2)N1CCN1CCCCC1 (racemic) | 730 | – |
| CC1=Nc2ccc(Cl)cc2C(c2ccc(F)cc2)N1CCN1CCCCC1 (racemic) | 4900 | – |
| COc1ccc(C2c3cc(Cl)ccc3N=C(C)N2CCN2CCCCC2)cc1 (racemic) | 1500 | – |
| CC1=Nc2ccc(Cl)cc2C(c2ccc(C)cc2)N1CCN1CCCCC1 (racemic) | 590 | EC50 [2]: 5000 nM; EC50 [5]: 1400 nM |
| CC1=Nc2ccc(Cl)cc2C(c2cccc(C)c2)N1CCN1CCCCC1 (racemic) | 4600 | – |
| CC1=Nc2ccc(Cl)cc2C(c2ccc(C)c(C)c2)N1CCN1CCCCC1 (racemic) | 6800 | – |
| CC1=Nc2ccc(Cl)cc2C(Cc2ccccc2)N1CCN1CCCCC1 (racemic) | 50000 | – |
| CC1=Nc2ccc(Cl)cc2C(c2ccc(O)cc2)N1CCN1CCCCC1 (racemic) | 20000 | – |
| CC1=Nc2ccc(Cl)cc2C(c2cccc(O)c2)N1CCN1CCCCC1 (racemic) | 1600 | – |
